{
  "source": "ChEMBL document CHEMBL4689842",
  "about": "“EUbOPEN Chemogenomics Library wave 1” (2021)",
  "key": {"Fibroblast": {"system": "Fibroblast", "experiment": "Multiplex assay against human fibroblast", "format": "toxicity, cell-based", "how_it_was_run": "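Values for tubulin, mitochondrial-mass and membrane-permeability phenotypes are per cents of cells with healthy nuclei. These cells were identified by CellPathfinder machine-learning gating of live cells that had been stained at seeding with Hoechst33342, BioTracker Green Microtubule Cytoskeleton Dye, MitoTracker Red and Annexin V Alexa Fluor 680 and imaged on a CQ1 microscope at 37°C and 5% CO2 after compound addition. The gating first set Hoechst high-intensity objects apart from normal cells, then split normal cells into healthy, pyknosed or fragmented nuclei, and pyknosed cells into mitotic or apoptotic.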"}, "HEK-293T": {"system": "HEK-293T", "experiment": "Incucyte cell viability with HEK293T; further: filed as whole numbers so only -1 and 0 and 1 occur", "format": "toxicity, cell-based", "conditions": "human, 10 µM, compound concentration 10 uM"}, "[1]": {"conditions": "24 h, 1 µM, compound concentration 1 uM, replicate 2"}, "[2]": {"conditions": "24 h, 10 µM, compound concentration 10 uM, replicate 1"}, "[3]": {"conditions": "24 h, 10 µM, compound concentration 10 uM, replicate 2"}, "[4]": {"conditions": "48 h, 1 µM, compound concentration 1 uM, replicate 1"}, "[5]": {"conditions": "48 h, 1 µM, compound concentration 1 uM, replicate 2"}, "[6]": {"conditions": "48 h, 10 µM, compound concentration 10 uM, replicate 1"}, "[7]": {"conditions": "48 h, 10 µM, compound concentration 10 uM, replicate 2"}},
  "data": [
    {"molecule": "Cc1cc2c(cc1N1C(=O)c3cccc4c(CCCO)ccc(c34)C1=O)n(C)c(=O)n2C", "values": [
      {"measurement": "Population Pyknosed Nuclei (%)", "setting": "Fibroblast; [1]", "result": 5, "unit": "%"},
      {"measurement": "Population Tubulin-Different-Phenotype (%)", "setting": "Fibroblast; [1]", "result": 17, "unit": "%"},
      {"measurement": "Total Cell Count", "setting": "Fibroblast; [1]", "result": 96},
      {"measurement": "Population Apoptotic (%)", "setting": "Fibroblast; [2]", "result": 58, "unit": "%"},
      {"measurement": "Population Fragmented Nuclei (%)", "setting": "Fibroblast; [2]", "result": 22, "unit": "%"},
      {"measurement": "Population Healthy Nuclei (%)", "setting": "Fibroblast; [2]", "result": 47, "unit": "%"},
      {"measurement": "Population Hoechst High Intensity Objects (%)", "setting": "Fibroblast; [2]", "result": 15, "unit": "%"},
      {"measurement": "Population Membrane Permeable-Phenotype (%)", "setting": "Fibroblast; [2]", "result": 13, "unit": "%"},
      {"measurement": "Population Mitochondria Different-Phenotype (%)", "setting": "Fibroblast; [2]", "result": 17, "unit": "%"},
      {"measurement": "Population Mitotic Cells (%)", "setting": "Fibroblast; [2]", "result": 41, "unit": "%"},
      {"measurement": "Population Normal (%)", "setting": "Fibroblast; [2]", "result": 84, "unit": "%"},
      {"measurement": "Population Pyknosed Nuclei (%)", "setting": "Fibroblast; [2]", "result": 29, "unit": "%"},
      {"measurement": "Population Tubulin-Different-Phenotype (%)", "setting": "Fibroblast; [2]", "result": 45, "unit": "%"},
      {"measurement": "Total Cell Count", "setting": "Fibroblast; [2]", "result": 115},
      {"measurement": "Population Apoptotic (%)", "setting": "Fibroblast; [3]", "result": 80, "unit": "%"},
      {"measurement": "Population Fragmented Nuclei (%)", "setting": "Fibroblast; [3]", "result": 18, "unit": "%"},
      {"measurement": "Population Healthy Nuclei (%)", "setting": "Fibroblast; [3]", "result": 62, "unit": "%"},
      {"measurement": "Population Hoechst High Intensity Objects (%)", "setting": "Fibroblast; [3]", "result": 11, "unit": "%"},
      {"measurement": "Population Membrane Permeable-Phenotype (%)", "setting": "Fibroblast; [3]", "result": 41, "unit": "%"},
      {"measurement": "Population Mitochondria Different-Phenotype (%)", "setting": "Fibroblast; [3]", "result": 76, "unit": "%"},
      {"measurement": "Population Mitotic Cells (%)", "setting": "Fibroblast; [3]", "result": 20, "unit": "%"},
      {"measurement": "Population Normal (%)", "setting": "Fibroblast; [3]", "result": 88, "unit": "%"},
      {"measurement": "Population Pyknosed Nuclei (%)", "setting": "Fibroblast; [3]", "result": 18, "unit": "%"},
      {"measurement": "Population Tubulin-Different-Phenotype (%)", "setting": "Fibroblast; [3]", "result": 76, "unit": "%"},
      {"measurement": "Total Cell Count", "setting": "Fibroblast; [3]", "result": 61},
      {"measurement": "Population Apoptotic (%)", "setting": "Fibroblast; [4]", "result": 34, "unit": "%"},
      {"measurement": "Population Fragmented Nuclei (%)", "setting": "Fibroblast; [4]", "result": 31, "unit": "%"},
      {"measurement": "Population Healthy Nuclei (%)", "setting": "Fibroblast; [4]", "result": 45, "unit": "%"},
      {"measurement": "Population Hoechst High Intensity Objects (%)", "setting": "Fibroblast; [4]", "result": 21, "unit": "%"},
      {"measurement": "Population Membrane Permeable-Phenotype (%)", "setting": "Fibroblast; [4]", "result": 28, "unit": "%"},
      {"measurement": "Population Mitochondria Different-Phenotype (%)", "setting": "Fibroblast; [4]", "result": 2, "unit": "%"},
      {"measurement": "Population Mitotic Cells (%)", "setting": "Fibroblast; [4]", "result": 65, "unit": "%"},
      {"measurement": "Population Normal (%)", "setting": "Fibroblast; [4]", "result": 78, "unit": "%"},
      {"measurement": "Population Pyknosed Nuclei (%)", "setting": "Fibroblast; [4]", "result": 22, "unit": "%"},
      {"measurement": "Population Tubulin-Different-Phenotype (%)", "setting": "Fibroblast; [4]", "result": 30, "unit": "%"},
      {"measurement": "Total Cell Count", "setting": "Fibroblast; [4]", "result": 129},
      {"measurement": "Population Apoptotic (%)", "setting": "Fibroblast; [5]", "result": 100, "unit": "%"},
      {"measurement": "Population Fragmented Nuclei (%)", "setting": "Fibroblast; [5]", "result": 28, "unit": "%"},
      {"measurement": "Population Healthy Nuclei (%)", "setting": "Fibroblast; [5]", "result": 69, "unit": "%"},
      {"measurement": "Population Hoechst High Intensity Objects (%)", "setting": "Fibroblast; [5]", "result": 9, "unit": "%"},
      {"measurement": "Population Membrane Permeable-Phenotype (%)", "setting": "Fibroblast; [5]", "result": 21, "unit": "%"},
      {"measurement": "Population Mitochondria Different-Phenotype (%)", "setting": "Fibroblast; [5]", "result": 1, "unit": "%"},
      {"measurement": "Population Mitotic Cells (%)", "setting": "Fibroblast; [5]", "result": 0, "unit": "%"},
      {"measurement": "Population Normal (%)", "setting": "Fibroblast; [5]", "result": 90, "unit": "%"},
      {"measurement": "Population Pyknosed Nuclei (%)", "setting": "Fibroblast; [5]", "result": 2, "unit": "%"},
      {"measurement": "Population Tubulin-Different-Phenotype (%)", "setting": "Fibroblast; [5]", "result": 35, "unit": "%"},
      {"measurement": "Total Cell Count", "setting": "Fibroblast; [5]", "result": 118},
      {"measurement": "Population Apoptotic (%)", "setting": "Fibroblast; [6]", "result": 90, "unit": "%"},
      {"measurement": "Population Fragmented Nuclei (%)", "setting": "Fibroblast; [6]", "result": 35, "unit": "%"},
      {"measurement": "Population Healthy Nuclei (%)", "setting": "Fibroblast; [6]", "result": 54, "unit": "%"},
      {"measurement": "Population Hoechst High Intensity Objects (%)", "setting": "Fibroblast; [6]", "result": 18, "unit": "%"},
      {"measurement": "Population Membrane Permeable-Phenotype (%)", "setting": "Fibroblast; [6]", "result": 22, "unit": "%"},
      {"measurement": "Population Mitotic Cells (%)", "setting": "Fibroblast; [6]", "result": 10, "unit": "%"},
      {"measurement": "Population Normal (%)", "setting": "Fibroblast; [6]", "result": 81, "unit": "%"},
      {"measurement": "Population Pyknosed Nuclei (%)", "setting": "Fibroblast; [6]", "result": 10, "unit": "%"},
      {"measurement": "Population Tubulin-Different-Phenotype (%)", "setting": "Fibroblast; [6]", "result": 62, "unit": "%"},
      {"measurement": "Total Cell Count", "setting": "Fibroblast; [6]", "result": 120},
      {"measurement": "Population Apoptotic (%)", "setting": "Fibroblast; [7]", "result": 66, "unit": "%"},
      {"measurement": "Population Fragmented Nuclei (%)", "setting": "Fibroblast; [7]", "result": 26, "unit": "%"},
      {"measurement": "Population Healthy Nuclei (%)", "setting": "Fibroblast; [7]", "result": 68, "unit": "%"},
      {"measurement": "Population Hoechst High Intensity Objects (%)", "setting": "Fibroblast; [7]", "result": 9, "unit": "%"},
      {"measurement": "Population Membrane Permeable-Phenotype (%)", "setting": "Fibroblast; [7]", "result": 23, "unit": "%"},
      {"measurement": "Population Mitochondria Different-Phenotype (%)", "setting": "Fibroblast; [7]", "result": 5, "unit": "%"},
      {"measurement": "Population Mitotic Cells (%)", "setting": "Fibroblast; [7]", "result": 33, "unit": "%"},
      {"measurement": "Population Normal (%)", "setting": "Fibroblast; [7]", "result": 90, "unit": "%"},
      {"measurement": "Population Pyknosed Nuclei (%)", "setting": "Fibroblast; [7]", "result": 6, "unit": "%"},
      {"measurement": "Population Tubulin-Different-Phenotype (%)", "setting": "Fibroblast; [7]", "result": 85, "unit": "%"},
      {"measurement": "Total Cell Count", "setting": "Fibroblast; [7]", "result": 55},
      {"measurement": "Growth Rate", "setting": "HEK-293T; 0 h, replicate number 1, timepoint 0 hours", "result": 1},
      {"measurement": "Growth Rate", "setting": "HEK-293T; 24 h, replicate number 1, timepoint 24 hours", "result": 1}
    ]}
  ]
}
